Here are results for ten compounds from ChEMBL document CHEMBL4270616, “Asymmetrical meta-methoxylated diarylpentanoids: Rational design, synthesis and anti-cancer evaluation in-vitro” (Eur J Med Chem, 2018).

For orientation: IC50 means the concentration at which inhibition is half-maximal. By inhibition is commonly meant the share of the control response that was lost under treatment.

For experiment [1], the system named is A549. Briefly: Cytotoxicity against human A549 cells after 72 hrs by MTT assay. Type of experiment: functional, cell-based. The note with it: A549, 72 h. The method in brief: (§1)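 Tumour lines kept in DMEM with 10% FBS and 1% penicillin/streptomycin at 37°C, 5% CO2. Seeded at 1500-5000 cells/well by doubling time and size, 24 h, then compound in DMSO-containing medium (final DMSO 0.1%) for 72 h. MTT (5 mg/mL) 4 h at 37°C, DMSO solubilisation, absorbance at 570 nm.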
On the technique in general: Tetrazolium dyes change colour on reduction, which living cells bring about.

The test system of experiment [2] is HT-1080. Briefly: Cytotoxicity against human HT1080 cells after 72 hrs by MTT assay. Type of experiment: functional, cell-based. The following applies: HT-1080, 72 h. The procedure, abridged: as §1
A short description of experiment [3]: Cytotoxicity against human EJ28 cells assessed as inhibition of cell proliferation at 20 uM after 72 hrs by MTT assay relative to control. It counts as functional. The note with it: EJ-28, 72 h. The method in brief: (§2)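 Single-concentration screen at 20 μM with 72 h exposure in DMEM with 10% FBS, final DMSO 0.1%. Read-out was MTT (5 mg/mL, 4 h, 37°C), DMSO solubilisation and absorbance at 570 nm, expressed as percent inhibition. Lines reaching a threshold percentage went on to IC50 determination.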

Experiment [4] relates to MCF7. Briefly: Cytotoxicity against human MCF7 cells after 72 hrs by MTT assay. The note with it: MCF7, 72 h. It counts as functional, cell-based. The method in brief:
as §1

The test system of experiment [5] is MCF7. The experiment can be described thus: Cytotoxicity against human MCF7 cells assessed as inhibition of cell proliferation at 20 uM after 72 hrs by MTT assay relative to control. Type of experiment: functional. The following applies: MCF7, 72 h. The procedure, abridged:
as §2

In experiment [6] the test system is SW-620. Briefly: Cytotoxicity against human SW620 cells after 72 hrs by MTT assay. The note with it: SW-620, 72 h. Type of experiment: functional, cell-based. The procedure, abridged: as §1
For a further experiment, the system named is NHDF. The experiment can be described thus: Cytotoxicity against NHDF after 72 hrs by MTT assay. It counts as cell-based. The following applies: Homo sapiens. The method in brief: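 NHDF grown in DMEM with 5% FBS at 37°C, 5% CO2. Seeded at 1500-5000 cells/well, 24 h, then compound added in DMSO-containing medium (final DMSO 0.1%) for 72 h. MTT (5 mg/mL in medium) added for 4 h at 37°C, formazan dissolved in DMSO, absorbance read at 570 nm.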

The subject of experiment [7] is HT-1080. Briefly: Cytotoxicity against human HT1080 cells assessed as inhibition of cell proliferation at 20 uM after 72 hrs by MTT assay relative to control. The note with it: HT-1080, 72 h. Type of experiment: functional. The method in brief:
as §2

The nature of experiment [8]: Cytotoxicity against human EJ28 cells after 72 hrs by MTT assay. Type of experiment: functional, cell-based. The note with it: EJ-28, 72 h. The method in brief:
as §1

Experiment [9] deals with SW-620. The experiment can be described thus: Cytotoxicity against human SW620 cells assessed as inhibition of cell proliferation at 20 uM after 72 hrs by MTT assay relative to control. Type of experiment: functional. The note with it: SW-620, 72 h. The procedure, abridged:
as §2

The subject of experiment [10] is A549. Briefly: Cytotoxicity against human A549 cells assessed as inhibition of cell proliferation at 20 uM after 72 hrs by MTT assay relative to control. It counts as functional. The following applies: A549, 72 h. The procedure, abridged: as §2

Molecules are shown by their SMILES.

As to `COc1ccccc1/C=C1\CCC/C(=C\c2ccc(OC)c(OC)c2)C1=O`, the IC50 was greater than 20 µM in the experiment on A549 [1]; 8.1 µM with HT-1080 [2]; 8 µM with MCF7 [4]; 7.8 µM in the experiment on SW-620 [6]; 18.1 µM in the experiment on NHDF; 8.1 µM in experiment [8]. Further, the inhibition at 20 µM (in [3]; with MCF7 [5]; in the experiment on HT-1080 [7]; in the experiment with SW-620 [9]; in the experiment on A549 [10]) was greater than 50% in each case.

For the compound `COc1cccc(/C=C2\CCC/C(=C\c3ccc(O)c(O)c3)C2=O)c1OC`, the IC50 in the experiment on A549 [1] was greater than 20 µM; in the experiment on HT-1080 [2] it was 4.7 µM; with MCF7 [4] it was 4.7 µM; in the experiment with SW-620 [6] it was 6.3 µM; in the experiment with NHDF, 17.9 µM; in [8], 6.4 µM. Besides, the inhibition at 20 µM (in [3]; in the experiment with MCF7 [5]; with HT-1080 [7]; in the experiment on SW-620 [9]; with A549 [10]) was greater than 50% in each case.

As for `COc1ccc(/C=C2\CCC/C(=C\c3ccc(OC)c(OC)c3)C2=O)cc1`, the IC50 in the experiment on A549 [1] was greater than 20 µM; in the experiment with HT-1080 [2], 7.2 µM; in the experiment on MCF7 [4], 7.8 µM; in the experiment on SW-620 [6], 6.6 µM; with NHDF it was 30.9 µM; in experiment [8] it was 8.4 µM. Further, the inhibition at 20 µM (in experiment [3]; in the experiment with MCF7 [5]; in the experiment on HT-1080 [7]; with SW-620 [9]; in the experiment with A549 [10]) was greater than 50% throughout.

Take `COc1cccc(/C=C2\CCC/C(=C\c3cccc(OC)c3OC)C2=O)c1`: the IC50 came to 16.4 µM in the experiment with A549 [1]; 9.9 µM with HT-1080 [2]; 5.9 µM with MCF7 [4]; 7 µM in the experiment on SW-620 [6]; 16.4 µM in the experiment with NHDF; 10 µM in [8]. In addition, the inhibition at 20 µM (in experiment [3]; with MCF7 [5]; with HT-1080 [7]; in the experiment with SW-620 [9]; with A549 [10]) was greater than 50% throughout.

As to `COc1ccccc1/C=C1\CCC/C(=C\c2cccc(OC)c2OC)C1=O`, the IC50 with A549 [1] is greater than 20 µM; in the experiment with HT-1080 [2] it was 14.1 µM; in the experiment on MCF7 [4], 12 µM; with SW-620 [6] it was greater than 20 µM; in the experiment on NHDF, 31.3 µM; in [8] it was 16.6 µM. Moreover, the inhibition at 20 µM (in [3]; with MCF7 [5]; in the experiment with HT-1080 [7]; in the experiment on SW-620 [9]; with A549 [10]) was greater than 50% throughout.

`COc1cccc(/C=C2\CCC/C(=C\c3cccc(OC)c3OC)C2=O)c1OC`: the IC50 in the experiment with A549 [1] was 11.4 µM; in the experiment on HT-1080 [2] it was 6.1 µM; in the experiment on MCF7 [4] it was 5 µM; with SW-620 [6], 8.3 µM; in the experiment with NHDF it was 31 µM; in [8], 8.4 µM. Besides, the inhibition at 20 µM (in experiment [3]; in the experiment on MCF7 [5]; with HT-1080 [7]; in the experiment with SW-620 [9]; in the experiment with A549 [10]) was greater than 50% each time.

Take `COc1ccc(/C=C2\CCC/C(=C\c3ccccc3Cl)C2=O)cc1OC`: the IC50 in the experiment with A549 [1] was greater than 20 µM; in the experiment on HT-1080 [2], 6.8 µM; in the experiment with MCF7 [4] it was 10.4 µM; in the experiment with SW-620 [6] it was 7.1 µM; in the experiment on NHDF, 21.6 µM; in experiment [8], 6.9 µM. The inhibition at 20 µM (in [3]; in the experiment with MCF7 [5]; in the experiment on HT-1080 [7]; with SW-620 [9]; in the experiment with A549 [10]) was greater than 50% in each case.

As for `COc1cccc(/C=C2\CCC/C(=C\c3ccccc3Br)C2=O)c1OC`, the half-maximal inhibitory concentration (IC50) in the experiment with A549 [1] was greater than 20 µM; in the experiment with HT-1080 [2] it was 10.8 µM; with MCF7 [4], 9.7 µM; with SW-620 [6] it was 12.1 µM; with NHDF it was greater than 50 µM; in experiment [8], 10.8 µM. In addition, the inhibition at 20 µM (in experiment [3]; with MCF7 [5]; with HT-1080 [7]; in the experiment on SW-620 [9]; in the experiment with A549 [10]) was greater than 50% each time.

Regarding `COc1cccc(/C=C2\CCC/C(=C\c3cccc(Cl)c3)C2=O)c1OC`, the half-inhibitory concentration (IC50) with A549 [1] was greater than 20 µM; in the experiment on HT-1080 [2] it was 10.3 µM; with MCF7 [4], 12 µM; in the experiment on SW-620 [6] it was 9.1 µM; in the experiment with NHDF it was 21.4 µM; in experiment [8], 11.3 µM. In addition, the inhibition at 20 µM (in experiment [3]; in the experiment with MCF7 [5]; in the experiment on HT-1080 [7]; with SW-620 [9]; in the experiment on A549 [10]) was greater than 50% throughout.

Take `COc1ccc(/C=C2\CCC/C(=C\c3ccc(O)cc3)C2=O)cc1OC`: the IC50 in the experiment on A549 [1] is greater than 20 µM; in the experiment on HT-1080 [2], 16.8 µM; in the experiment with MCF7 [4], 17 µM; with SW-620 [6], 7.7 µM; in the experiment with NHDF it was 26.1 µM; in [8], 16.6 µM. In addition, the inhibition at 20 µM (in experiment [3]; in the experiment on MCF7 [5]; in the experiment on HT-1080 [7]; with SW-620 [9]; with A549 [10]) was greater than 50% each time.
